According to ChEMBL document CHEMBL4229352, “Synthesis, antileishmanial activity and mechanism of action studies of novel β-carboline-1,3,5-triazine hybrids” (Eur J Med Chem, 2018):
Calls of active or inactive are those of the source. The rule behind the calls is not given here.

Tests used:
Leishmania amazonensis [1] = test: Antileishmanial activity against promastigote forms of Leishmania amazonensis after 72 hrs by XTT/PMS dye based spectrophotometric analysis; type: functional, organism-based
Procedure, shortened: (§1)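 Log-phase parasites (promastigotes 48 h, axenic amastigotes 72 h) plated at the printed density with increasing compound concentrations; 72 h at 25 °C (promastigotes) or 32 °C (axenic amastigotes). XTT/PMS (0.5 and 0.3 mg/mL) added in the dark, absorbance at 450 nm after 4 h; IC50 versus negative control by regression. Mean ± SD of at least three independent experiments.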

Leishmania amazonensis [2] = test: Antileishmanial activity against axenic amastigote forms of Leishmania amazonensis after 72 hrs by XTT/PMS dye based spectrophotometric analysis; type: functional, organism-based; procedure, shortened: as §1
[3] = Cytotoxicity against mouse J774A1 cells assessed as reduction in cell viability after 48 hrs by MTT assay; type: cell-based, J774.A1
Procedure, shortened: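 J774-A1 macrophages in RPMI 1640 with 10% FBS, plated and left 24 h at 37 °C, 5% CO2. Supernatant then replaced by increasing compound concentrations for 48 h. After a PBS wash, MTT (2 mg/mL) was added for 4 h at 25 °C in the dark, formazan dissolved in DMSO, absorbance read at 570 nm. CC50 by regression versus negative control; at least three experiments.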

[4] = Selectivity index, ratio of CC50 for mouse J774A1 cells to IC50 for promastigote forms of Leishmania amazonensis; type: toxicity; conditions: read-out: Ratio CC50/IC50
Procedure, shortened: (§2)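 Selectivity index calculated as CC50 in J774-A1 macrophages (48 h MTT) divided by IC50 for L. amazonensis promastigotes or axenic amastigotes (72 h XTT/PMS).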

[5] = Selectivity index, ratio of CC50 for mouse J774A1 cells to IC50 for axenic amastigote forms of Leishmania amazonensis; type: toxicity; conditions: read-out: Ratio CC50/IC50; procedure, shortened: as §2
Leishmania amazonensis [6] = test: Induction of ultrastructural alteration in promastigote forms of Leishmania amazonensis assessed as ultrastructural alteration in mitochondrial membrane at 6.2 uM after 24 hrs by transmission electron microscopic analysis; type: functional, organism-based
Procedure, shortened: (§3)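 Promastigotes (1 x 10^6/mL) exposed to 6.2 μM for 24, 48 or 72 h at 25 °C alongside untreated controls. Fixed in 2.5% glutaraldehyde in 0.1 M cacodylate buffer. For TEM, post-fixed 1 h in 1% OsO4 with 0.8% potassium ferrocyanide in cacodylate buffer. For SEM, samples were gold-coated before viewing.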

Leishmania amazonensis [7] = test: Induction of ultrastructural alteration in promastigote forms of Leishmania amazonensis assessed as ultrastructural alteration in plasma membrane at 6.2 uM after 24 hrs by transmission electron microscopic analysis; type: functional, organism-based; procedure, shortened: as §3
Leishmania amazonensis [8] = test: Induction of ultrastructural alteration in promastigote forms of Leishmania amazonensis assessed as formation of storage-lipid bodies at 6.2 uM after 48 hrs by transmission electron microscopic analysis; type: functional, organism-based; procedure, shortened: as §3
Leishmania amazonensis [9] = test: Induction of ultrastructural alteration in promastigote forms of Leishmania amazonensis assessed as formation of mitochondrial swelling at 6.2 uM after 48 hrs by transmission electron microscopic analysis; type: functional, organism-based; procedure, shortened: as §3
Leishmania amazonensis [10] = test: Induction of ultrastructural alteration in promastigote forms of Leishmania amazonensis assessed as alteration in plasma membrane at 6.2 uM after 48 hrs by transmission electron microscopic analysis; type: functional, organism-based; procedure, shortened: as §3
Leishmania amazonensis [11] = test: Induction of ultrastructural alteration in promastigote forms of Leishmania amazonensis assessed as alteration in flagellar pocket with vacuoles at 6.2 uM after 72 hrs by transmission electron microscopic analysis; type: functional, organism-based; procedure, shortened: as §3
Leishmania amazonensis [12] = test: Induction of ultrastructural alteration in promastigote forms of Leishmania amazonensis assessed as formation of mitochondrial swelling at 6.2 uM after 72 hrs by transmission electron microscopic analysis; type: functional, organism-based; procedure, shortened: as §3
Leishmania amazonensis [13] = test: Induction of morphological alteration in promastigote forms of Leishmania amazonensis assessed as cell rounding at 6.2 uM after 24 to 72 hrs by scanning electron microscopic analysis; type: functional, organism-based; procedure, shortened: as §3
Leishmania amazonensis [14] = test: Induction of morphological alteration in promastigote forms of Leishmania amazonensis assessed as reduction in cell volume at 6.2 uM after 24 to 72 hrs by scanning electron microscopic analysis; type: functional, organism-based; procedure, shortened: as §3
Leishmania amazonensis [15] = test: Induction of ROS generation in promastigote forms of Leishmania amazonensis at IC50 after 24 hrs by H2DCFDA staining based spectrofluorometric analysis relative to control; type: functional
Leishmania amazonensis [16] = test: Induction of ROS generation in promastigote forms of Leishmania amazonensis at IC90 after 24 hrs by H2DCFDA staining based spectrofluorometric analysis relative to control; type: functional
Leishmania amazonensis [17] = test: Induction of lipid body storage in promastigote forms of Leishmania amazonensis at IC50 after 24 hrs by nile red staining based fluorescence assay relative to control; type: functional
Leishmania amazonensis [18] = test: Induction of lipid body storage in promastigote forms of Leishmania amazonensis at IC90 after 24 hrs by nile red staining based fluorescence assay relative to control; type: functional
Leishmania amazonensis [19] = test: Induction of ROS generation in promastigote forms of Leishmania amazonensis at IC50 to IC90 uM after 24 hrs in presence of NAC by H2DCFDA staining based spectrofluorometric analysis; type: functional, organism-based
Leishmania amazonensis [20] = test: Antileishmanial activity against promastigote forms of Leishmania amazonensis MHOM/BR/75/Josefa after 72 hrs by haemocytometry; type: functional, organism-based
[21] = Selectivity index, ratio of CC50 for mouse J774.G8 cells to IC50 for promastigote forms of Leishmania amazonensis MHOM/BR/75/Josefa; type: toxicity; conditions: read-out: Ratio CC50/IC50
Leishmania amazonensis [22] = test: Antileishmanial activity against axenic amastigote forms of Leishmania amazonensis MHOM/BR/75/Josefa after 72 hrs by haemocytometry; type: functional, organism-based

Structure (SMILES) | IC50 (Leishmania amazonensis [1]) [µM] | CC50 at 48 h [3] [µM] | selectivity ratio [4] | further results
COc1ccc(-c2nc(C(=O)NCCNc3nc(NC(C)C)nc(NC(C)C)n3)cc3c2[nH]c2ccccc23)cc1 | 6.2 | 146 | 23.5 | IC50 (Leishmania amazonensis [2]): 1.2 µM; selectivity ratio [5]: 121; Activity (Leishmania amazonensis [6]): Active; Activity (Leishmania amazonensis [7]): Active; Activity (Leishmania amazonensis [8]): Active; Activity (Leishmania amazonensis [9]): Active; Activity (Leishmania amazonensis [10]): Active; Activity (Leishmania amazonensis [11]): Active; Activity (Leishmania amazonensis [12]): Active; Activity (Leishmania amazonensis [13]): Active; Activity (Leishmania amazonensis [14]): Active; Activity (Leishmania amazonensis [15]): 81.9%; Activity (Leishmania amazonensis [16]): 184.8%; Activity (Leishmania amazonensis [17]): 9%; Activity (Leishmania amazonensis [18]): 428.6%; Activity (Leishmania amazonensis [19]): Active
NNc1nc(NN)nc(NCCNC(=O)c2cc3c([nH]c4ccccc43)c(-c3ccccc3)n2)n1 | > 100 |  |  | 
CC(C)Nc1nc(NCCNC(=O)c2cc3c([nH]c4ccccc43)c(-c3ccccc3)n2)nc(NC(C)C)n1 | 7.5 | 98.1 | 13.1 | IC50 (Leishmania amazonensis [2]): 35 µM; selectivity ratio [5]: 2.8
O=C(NCCNc1nc(Cl)nc(Cl)n1)c1cc2c([nH]c3ccccc32)c(-c2ccc(F)cc2)n1 | > 100 |  |  | 
CC(C)Nc1nc(NNC(=O)c2cc3c([nH]c4ccccc43)c(-c3ccccc3)n2)nc(NC(C)C)n1 | 39.7 | 103 | 2.6 | IC50 (Leishmania amazonensis [2]): 32.5 µM; selectivity ratio [5]: 3.16
CC(C)Nc1nc(NNC(=O)c2cc3c([nH]c4ccccc43)c(-c3ccc(F)cc3)n2)nc(NC(C)C)n1 | 43.4 | 50 | 1.2 | 
CCCCCCCCCCCCCCCCOP(=O)([O-])OCC[N+](C)(C)C [MILTEFOSINE] | 18.5 | 40.5 | 2.2 | IC50 (Leishmania amazonensis [2]): 2.4 µM; selectivity ratio [5]: 16.9
O=C(NCCNc1nc(Cl)nc(Cl)n1)c1cc2c([nH]c3ccccc32)c(-c2ccccc2)n1 | 30.9 | 135 | 4.4 | IC50 (Leishmania amazonensis [2]): 1.9 µM; selectivity ratio [5]: 70.8
O=C(NNc1nc(Cl)nc(Cl)n1)c1cc2c([nH]c3ccccc32)c(-c2ccc(F)cc2)n1 | > 100 |  |  | 
O=C(NNc1nc(Cl)nc(Cl)n1)c1cc2c([nH]c3ccccc32)c(-c2ccccc2Cl)n1 | 34.1 | 22 | 0.6 | 
O=C(NCCNc1nc(NC2CCCCC2)nc(NC2CCCCC2)n1)c1cc2c([nH]c3ccccc32)c(-c2ccccc2)n1 | > 100 |  |  | 
COc1ccc(-c2nc(C(=O)NNc3nc(Cl)nc(Cl)n3)cc3c2[nH]c2ccccc23)cc1 | > 100 |  |  | 
CC(C)Nc1nc(NCCNC(=O)c2cc3c([nH]c4ccccc43)c(-c3ccccc3Cl)n2)nc(NC(C)C)n1 | > 100 |  |  | 
COc1ccc(-c2nc(C(=O)NNc3nc(NC(C)C)nc(NC(C)C)n3)cc3c2[nH]c2ccccc23)cc1 | > 100 |  |  | 
CC(C)Nc1nc(NCCNC(=O)c2cc3c([nH]c4ccccc43)c(-c3cccc([N+](=O)[O-])c3)n2)nc(NC(C)C)n1 | 44.6 | 86.3 | 1.9 | 
O=C(NNc1nc(Cl)nc(Cl)n1)c1cc2c([nH]c3ccccc32)c(-c2ccccc2)n1 | 43.3 | 94.5 | 2.2 | IC50 (Leishmania amazonensis [2]): 1.1 µM; selectivity ratio [5]: 85.9
COc1ccc(-c2nc(C(=O)NCCNc3nc(Cl)nc(Cl)n3)cc3c2[nH]c2ccccc23)cc1 | 67.5 | 201 | 3 | IC50 (Leishmania amazonensis [2]): 1 µM; selectivity ratio [5]: 201
CN1CCN(c2nc(NCCNC(=O)c3cc4c([nH]c5ccccc54)c(-c4ccccc4)n3)nc(N3CCN(C)CC3)n2)CC1 | > 100 |  |  | 
O=C(NCCNc1nc(Cl)nc(Cl)n1)c1cc2c([nH]c3ccccc32)c(-c2ccccc2Cl)n1 | 7.6 | 28.5 | 3.8 | 
O=C(NCCCCCCNc1nc(Cl)nc(Cl)n1)c1cc2c([nH]c3ccccc32)c(-c2ccccc2)n1 | > 100 |  |  | 
O=C(NCCNc1nc(N2CCOCC2)nc(N2CCOCC2)n1)c1cc2c([nH]c3ccccc32)c(-c2ccccc2)n1 | > 100 |  |  | 
CC(C)Nc1nc(NNC(=O)c2cc3c([nH]c4ccccc43)c(-c3ccccc3Cl)n2)nc(NC(C)C)n1 | > 100 |  |  | 
O=C(NCCNc1nc(Cl)nc(Cl)n1)c1cc2c([nH]c3ccccc32)c(-c2cccc([N+](=O)[O-])c2)n1 | 5.1 | 83.1 | 16.3 | IC50 (Leishmania amazonensis [2]): 1.1 µM; selectivity ratio [5]: 75.5
CCCCNC(=O)c1cc2c([nH]c3ccccc32)c(-c2ccc(OC)cc2)n1 |  |  |  | IC50 (Leishmania amazonensis [20]): 0.25 µM; selectivity ratio [21]: 2080
O=C(NCCNc1nc(NCc2ccccc2)nc(NCc2ccccc2)n1)c1cc2c([nH]c3ccccc32)c(-c2ccccc2)n1 | > 100 |  |  | 
COc1ccc(-c2nc(C(=O)NCc3ccccc3)cc3c2[nH]c2ccccc23)cc1 |  |  |  | IC50 (Leishmania amazonensis [20]): 2.6 µM; IC50 (Leishmania amazonensis [22]): 1 µM
CC(C)Nc1nc(NCCNC(=O)c2cc3c([nH]c4ccccc43)c(-c3ccc(F)cc3)n2)nc(NC(C)C)n1 | > 100 |  |  | 
